# An excerpt weighted towards active compounds, which were near 2.5% of everything screened.
# SIAE primary = inhibitors of human sialic acid acetylesterase SIAE; SIAE FP-Rh probe binding, fluorescence polarization; Q9HAT2; inhibition, % at 9.66 µM; 370,000 tested, 0.69% active; AID 1053197;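 active = inhibition above a cutoff: mean of compounds within the control limits plus 3 SD of those, cut at about 17% in these data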
# PRMT1 FP inh = inhibitors of human PRMT1 | AID 652257 | inhibition, % at 2.79 µM | Q99873 | 370,000 tested, 1.3% active | recombinant PRMT1, activity-based probe fluorescence polarization;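 active = inhibition above about 21% made by adding two undisclosed values, limit read from the data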
# Target sequence (Q99873 whole entry, looked up): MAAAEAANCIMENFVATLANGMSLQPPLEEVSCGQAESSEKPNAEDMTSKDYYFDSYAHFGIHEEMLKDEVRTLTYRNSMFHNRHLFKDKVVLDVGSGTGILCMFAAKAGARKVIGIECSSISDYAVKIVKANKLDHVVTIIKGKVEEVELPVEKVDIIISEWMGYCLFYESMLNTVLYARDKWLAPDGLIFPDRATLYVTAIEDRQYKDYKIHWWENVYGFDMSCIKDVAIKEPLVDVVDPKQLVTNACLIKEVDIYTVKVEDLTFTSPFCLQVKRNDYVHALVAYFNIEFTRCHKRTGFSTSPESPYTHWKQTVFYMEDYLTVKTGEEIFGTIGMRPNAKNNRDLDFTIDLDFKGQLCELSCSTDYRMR
# TCR-CD3 inh = blocks the human TCR-CD3 interaction. TAMRA-labeled TCR probe fluorescence, biochemical. inhibition, % at 9.4 µM. 360,000 tested, 0.37% active; in the data active = inhibition above about 19%;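 note: recombinant mutant TCR 2C K166C tagged with TAMRA read by polarization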
# ABHD4 inh = inhibitors of mouse ABHD4; Q8VD66; purified mABHD4, FP-Rh probe fluorescence polarization; inhibition, % at 8.92 µM; 370,000 tested, 0.54% active;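 active = inhibition exceeding the mean over every tested compound plus 3 SD, cut at about 30% in these data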
#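 system = mouse ABHD4 enzyme, wild type | medium = HEPES pH 7.0, NaCl, Pluronic buffer | also added = FP-Rh probe | incubation = Enzyme–compound pre-incubation 45 min, then probe 60 min, both 25 °C | technique = fluorescence polarization, excitation 525 nm, emission 598 nm, BODIPY TMR filters | controls = S159A mutant high control, sample median low control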
# HTRA1 inh = blocks human HTRA1 serine peptidase; 340,000 tested, 0.5% active; Q92743; recombinant HTRA1, FP-rhodamine activity-based probe, fluorescence polarization; inhibition, % at 5.96 µM; in the data active = inhibition above about 36%
# Numbers stand for hits; i = inactive; nt = no result given; ! = repeats disagree.
SMILES,SIAE primary,PRMT1 FP inh,TCR-CD3 inh,ABHD4 inh,HTRA1 inh
N#CC1=C(S)N=C(N)C(c2nc(-c3ccccc3)cs2)C12CCCC2 (stereo not given),i,33,i,i,i
Cc1ccc(CN2C(=O)C(C)Nc3ncnc(N4CCN(c5ccccn5)CC4)c32)cc1 (stereo not given),i,i,i,i,i
COc1ccccc1CCNC(=O)CCSc1nc(-c2ccco2)cc(C(F)(F)F)n1,i,22.9,i,i,i
O=C(CSc1ccc(-c2ccco2)nn1)Nc1ccccc1,i,i,i,i,i
CCC(COC(=O)c1ccccc1)Oc1cc(NCc2ccccc2)c2ncn(C(C)C)c2c1 (stereo not given),i,i,i,31.0,i
CC1(C)Cc2ccccc2C(=O)N1,i,i,i,i,i
Cc1ccc(Nc2c([N+](=O)[O-])ccc3nonc23)c(C)c1,i,i,i,i,i
Nc1c(N2CCCC2)cc(Cl)c2nonc12,nt,nt,nt,nt,36.9
Cc1nc2c(=O)[nH]c(=S)[nH]c2[nH]c1=O,i,24,i,i,i
CC(C)(C)c1csc(NNC(=O)c2ccc(Br)cc2)n1,i,23,i,i,i
O=C(NCC1CCCO1)c1ccc2c(c1)N(Cc1ccccc1)C(=O)CS2=O (stereo not given),i,24,i,i,i
O=C(O)c1ccnc(SCC(=O)c2ccccc2)c1,i,23,i,i,i
CC(=O)OCC1=C(C(=O)O)N2C(=O)[C@@H](NC(=O)Cc3cccs3)[C@H]2SC1,i,i,i,i,i
Cc1c(NC(=S)N/N=C\c2ccccc2O)c(=O)n(-c2ccccc2)n1C,i,i,i,i,i
CCOC(=O)c1c(S(=O)(=O)N2CCCC2)c(C)n(C)c1C,i,22,i,i,i
CCC1CCCCN1C(=S)NN=C(C)c1ccccn1 (stereo not given),i,24,i,i,nt
COc1ccc(-c2oc3cc(OC(C)=O)cc(OC(C)=O)c3c(=O)c2OC)cc1,i,i,i,i,i
O=C(Nc1ccc(Nc2cccnc2)cc1)c1c[nH]c2ccccc12,i,i,i,42,nt
Cc1cc(C)c(OCC(=O)OCC(=O)N2c3ccccc3CC2C)c(C)c1 (stereo not given),i,i,i,i,i
CCCn1c(N)c(C(=O)COC(=O)CNC(=O)c2ccccc2OCC)c(=O)[nH]c1=O,i,i,i,i,i
CC(=O)Nc1cccc(C(=O)/C=C/c2ccc[nH]2)c1,i,22,i,i,i
CC(C)c1nnc(NC(=O)c2cccc(NC(=O)C(F)(F)F)c2)s1,i,22,i,i,i
Cc1ccccc1NC(=O)CC1SCCNC1=O (stereo not given),i,22,i,i,i
CC1CCN(S(=O)(=O)c2nnc(NC(=O)c3cccc(Cl)c3)s2)CC1,i,i,i,i,i
COc1ccc([N+](=O)[O-])c(S(=O)(=O)c2ccccc2)n1,i,25,i,i,nt
SMILES,SIAE primary,PRMT1 FP inh,TCR-CD3 inh,ABHD4 inh,HTRA1 inh
CCCCCC/C(C)=C1/SC(=S)NC1=O,i,i,i,i,i
Cc1cc(C)nc(SC2CC(=O)N(c3ccc(C)c(C)c3)C2=O)n1 (stereo not given),i,i,i,i,i
O=c1oc2cc([N+](=O)[O-])ccc2nc1/C=C(\O)c1cccc(Br)c1,i,i,i,39,i
NC(=O)NC(=O)CC1S/C(=N/N=C/c2ccccc2)NC1=O (stereo not given),i,i,i,i,i
CCC/C=C1/CCCOC(C(=O)NCc2ccc(C)o2)(C(F)(F)F)C1 (stereo not given),i,45,i,i,i
Cn1ccnc1CC(O)(c1ccccc1)c1ccccc1,i,i,i,i,i
CN1C(=O)CC(NNC(=O)c2ccccc2)C1=O (stereo not given),i,i,i,i,i
CC1=C(C#N)C(=O)NC(=O)/C1=C\c1ccc(-c2cc(C)c(C)cc2[N+](=O)[O-])o1,i,40,i,41,i
Cc1cc(/C=C2\SC(=O)NC2=O)c(C)n1-c1ccc(N2CCOCC2)cc1,i,i,i,i,i
Clc1ccc(N=c2ssnc2Cl)nc1,i,21,i,i,i
